Measurements taken from ChEMBL document CHEMBL1138502, “Discovery and biological evaluation of novel cyanoguanidine P2X(7) antagonists with analgesic activity in a rat model of neuropathic pain” (J Med Chem, 2009).
Calls of active or inactive are those of the source. No cut-off for these calls is given here.

Legend:
P2X purinoceptor 7 [1] = molecular target: T1, P2X purinoceptor 7 (Rattus norvegicus, UniProt Q64663); test: Antagonist activity at rat cloned P2X7 receptor expressed in HEK293 cells assessed as inhibition of calcium flux by FLIPR assay; type: functional, cell-based
T1 sequence (Q64663 whole entry): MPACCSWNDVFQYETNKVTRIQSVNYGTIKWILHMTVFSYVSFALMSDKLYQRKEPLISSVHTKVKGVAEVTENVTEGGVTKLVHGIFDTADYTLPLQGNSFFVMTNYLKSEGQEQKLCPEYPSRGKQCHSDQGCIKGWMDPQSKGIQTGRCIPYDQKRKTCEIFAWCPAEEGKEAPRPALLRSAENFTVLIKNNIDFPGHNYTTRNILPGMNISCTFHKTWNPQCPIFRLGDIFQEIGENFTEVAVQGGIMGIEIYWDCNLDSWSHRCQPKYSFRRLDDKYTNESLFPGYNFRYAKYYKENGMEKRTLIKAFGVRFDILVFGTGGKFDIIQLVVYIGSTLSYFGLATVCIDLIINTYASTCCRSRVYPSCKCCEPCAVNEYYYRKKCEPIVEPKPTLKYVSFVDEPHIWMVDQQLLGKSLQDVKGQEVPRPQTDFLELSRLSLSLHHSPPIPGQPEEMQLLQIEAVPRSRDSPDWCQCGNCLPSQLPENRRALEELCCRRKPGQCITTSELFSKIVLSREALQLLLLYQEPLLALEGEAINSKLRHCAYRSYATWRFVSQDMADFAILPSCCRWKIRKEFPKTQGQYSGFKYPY
Summary of the method: (§1)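 Calcium influx read on a fluorometric imaging plate reader with Fluo-4 as the calcium-sensing dye. The P2X7 agonist was benzoylbenzoic ATP (BzATP). pIC50 values are the mean of two experiments unless otherwise indicated; some values are the mean of more than two experiments, with standard deviation shown.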

P2X purinoceptor 7 [2] = molecular target: T2, P2X purinoceptor 7 (Homo sapiens, UniProt Q99572); test: Antagonist activity at human cloned P2X7 receptor expressed in HEK293 cells assessed as inhibition of calcium flux by FLIPR assay; type: functional, cell-based; summary of the method: as §1
T2 sequence (Q99572 whole entry): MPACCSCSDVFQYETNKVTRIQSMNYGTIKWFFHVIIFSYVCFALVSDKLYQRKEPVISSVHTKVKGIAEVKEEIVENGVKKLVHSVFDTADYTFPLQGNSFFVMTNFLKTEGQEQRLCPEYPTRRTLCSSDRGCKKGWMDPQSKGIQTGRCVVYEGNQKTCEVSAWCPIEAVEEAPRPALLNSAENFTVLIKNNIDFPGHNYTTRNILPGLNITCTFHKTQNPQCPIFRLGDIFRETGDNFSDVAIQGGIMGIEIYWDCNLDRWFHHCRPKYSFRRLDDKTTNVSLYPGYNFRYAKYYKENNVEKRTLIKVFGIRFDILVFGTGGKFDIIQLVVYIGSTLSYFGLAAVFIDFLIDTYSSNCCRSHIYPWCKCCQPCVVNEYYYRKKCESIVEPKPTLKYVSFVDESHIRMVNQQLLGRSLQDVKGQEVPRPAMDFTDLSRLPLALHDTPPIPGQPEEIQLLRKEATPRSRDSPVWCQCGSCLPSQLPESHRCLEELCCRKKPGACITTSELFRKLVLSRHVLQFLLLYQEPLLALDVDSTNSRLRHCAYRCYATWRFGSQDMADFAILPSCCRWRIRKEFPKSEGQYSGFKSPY

[3] = Bioavailability in rat at 10 umol/kg, ip; type: ADME, organism-based; conditions: in vivo
Rattus norvegicus = test: Antinociceptive activity in ip dosed rat L5-L6 spinal nerve ligation model of neuropathic pain assessed as reduction in tactile allodynia; type: functional; set-up: Activity: scale not given: the % may be the effect or the level left; conditions: for ED50: Rattus norvegicus, Spinal nerve, ip
Summary of the method: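 Intraperitoneal dosing in rats with L5-L6 spinal nerve ligation (Chung model). Tactile allodynia was measured by von Frey testing. ED50 in µmol/kg and maximum efficacy (%) are the mean of six animals.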

[4] = molecular target: T3, P2X purinoceptor 4 (Homo sapiens) (UniProt Q99571); test: Activity at P2X4 receptor up to 10 uM
T3 sequence (whole entry): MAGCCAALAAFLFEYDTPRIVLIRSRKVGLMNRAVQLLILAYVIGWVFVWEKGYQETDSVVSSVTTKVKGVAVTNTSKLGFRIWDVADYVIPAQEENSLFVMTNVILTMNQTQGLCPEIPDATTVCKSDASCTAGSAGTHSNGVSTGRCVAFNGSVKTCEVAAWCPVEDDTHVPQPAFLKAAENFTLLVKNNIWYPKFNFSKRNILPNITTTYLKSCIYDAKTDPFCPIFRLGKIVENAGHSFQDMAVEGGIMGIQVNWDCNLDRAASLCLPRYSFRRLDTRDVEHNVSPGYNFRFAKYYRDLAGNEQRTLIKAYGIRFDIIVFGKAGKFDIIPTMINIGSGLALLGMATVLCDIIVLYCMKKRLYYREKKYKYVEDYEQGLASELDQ

[5] = molecular target: P2Y purinoceptor 2 (Homo sapiens) (UniProt P41231); test: Activity at P2Y2 receptor up to 10 uM
[6] = molecular target: T4, P2X purinoceptor 3 (Homo sapiens) (UniProt P56373); test: Activity at P2X3 receptor up to 10 uM
T4 sequence (whole entry): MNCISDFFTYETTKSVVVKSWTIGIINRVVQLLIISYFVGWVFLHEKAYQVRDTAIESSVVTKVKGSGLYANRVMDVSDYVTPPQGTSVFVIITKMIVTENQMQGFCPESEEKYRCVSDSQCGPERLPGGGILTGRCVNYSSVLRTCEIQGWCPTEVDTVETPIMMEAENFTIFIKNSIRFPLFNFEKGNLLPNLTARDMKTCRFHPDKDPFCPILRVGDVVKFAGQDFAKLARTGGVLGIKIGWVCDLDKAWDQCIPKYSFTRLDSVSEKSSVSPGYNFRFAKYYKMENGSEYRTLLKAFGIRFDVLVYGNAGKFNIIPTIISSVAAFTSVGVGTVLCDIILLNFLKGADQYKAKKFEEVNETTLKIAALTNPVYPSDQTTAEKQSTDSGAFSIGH

[7] = Selectivity for P2X7 receptor over potassium channel

Sequence of P2Y purinoceptor 2 (Homo sapiens) (P41231 whole entry): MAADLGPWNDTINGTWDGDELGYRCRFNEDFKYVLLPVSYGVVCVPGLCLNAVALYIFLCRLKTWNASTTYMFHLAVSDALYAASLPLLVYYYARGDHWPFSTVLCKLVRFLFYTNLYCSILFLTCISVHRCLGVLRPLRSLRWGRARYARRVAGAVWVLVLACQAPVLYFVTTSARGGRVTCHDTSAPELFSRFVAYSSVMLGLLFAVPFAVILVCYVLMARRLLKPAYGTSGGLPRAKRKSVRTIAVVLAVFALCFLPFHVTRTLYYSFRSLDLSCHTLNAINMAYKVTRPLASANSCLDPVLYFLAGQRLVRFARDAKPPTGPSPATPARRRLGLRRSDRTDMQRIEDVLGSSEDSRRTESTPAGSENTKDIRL

Row | Compound | IC50 (P2X purinoceptor 7 [1]) [nM] | IC50 (P2X purinoceptor 7 [2]) [nM] | also measured
1 | Cc1ncccc1NC(=NC#N)NC(NC(=O)CCCCc1ccccc1)C(C)(C)C (stereo unspecified) | 50.1 | 63.1 | 
2 | Cc1ccccc1NC(=NC(NC(=O)CCCc1ccccc1)C(C)(C)C)NC#N (stereo unspecified) | 25.1 | 79.4 | 
3 | COc1ccccc1NC(=NC(NC(=O)Cc1ccc(OC)c(OC)c1)C(C)(C)C)NC#N (stereo unspecified) | 25.1 | 158 | 
4 | CC(C)(C)C(NC(=O)CCCc1cccnc1)N/C(=N/C#N)Nc1cccc2ncccc12 (stereo unspecified) | 39.8 | 100 | 
5 | CC(C)(C)C(NC(=O)Cc1ccc(Cl)cc1)N/C(=N/C#N)Nc1cccc2ncccc12 (stereo unspecified) | 6.31 | 10 | bioavailability [3]: 66%; Activity (Rattus norvegicus): 68%; ED50 (Rattus norvegicus): 55 µmol/kg
6 | COc1ccc(N/C(=N\C#N)NC(NC(=O)Cc2ccc(OC)c(OC)c2)C(C)(C)C)c(OC)n1 (stereo unspecified) | 12.6 | 31.6 | 
7 | COc1ccc(CC(=O)NC(N/C(=N/C#N)Nc2ccccc2C)C(C)(C)C)cc1OC (stereo in doubt; 13) |  |  | Activity [4]: inactive; Activity (Rattus norvegicus): 59%; ED50 (Rattus norvegicus): 77 µmol/kg; Activity [5]: inactive; Activity [6]: inactive
8 | CC(C)(C)C(NC(=O)Cc1cccc2ccccc12)NC(=NC#N)Nc1cccc2ncccc12 (stereo unspecified) | 31.6 | 31.6 | 
9 | COc1ccc(CC(=O)NC(N=C(NC#N)Nc2ccc(F)cc2)C(C)(C)C)cc1OC (stereo unspecified) | 20 | 316 | 
10 | COc1ccc(CC(=O)NC(N=C(NC#N)Nc2ccc(F)c(F)c2)C(C)(C)C)cc1OC (stereo unspecified) | 50.1 | 794 | 
11 | COc1ccc(C(=O)NC(N=C(NC#N)Nc2ccccc2C)C(C)(C)C)cc1OC (stereo unspecified) | 631 | 5010 | 
12 | COc1ccc(CC(=O)NC(NC(=NC#N)Nc2ccccc2C)C(C)(C)C)cc1OC (stereo in doubt; (-)-13) | 501 | 5010 | 
13 | COc1ccc(CCCC(=O)NC(NC(=NC#N)Nc2ccccc2C)C(C)(C)C)cc1 (stereo unspecified) | 31.6 | 79.4 | 
14 | COc1ccc(CC(=O)NC(N/C(=N/C#N)Nc2cc(F)ccc2F)C(C)(C)C)cc1OC (stereo unspecified) | 20 | 100 | 
15 | COc1ccc(CC(=O)NC(N/C(=N/C#N)Nc2ccc(F)cc2F)C(C)(C)C)cc1OC (stereo unspecified) | 10 | 251 | 
16 | COc1ncccc1N/C(=N\C#N)NC(NC(=O)c1ccc(Cl)cc1)C(C)(Cl)Cl (stereo unspecified) |  |  | Selectivity ratio [7]: 100
17 | CC(C)(C)C(N=C(NC#N)Nc1cccc2ncccc12)NC(=O)Cc1ccc2c(c1)OCCO2 (stereo unspecified) | 10 | 10 | 
18 | COc1ccc(CC(=O)NC(N/C(=N/C#N)Nc2cccc3cccnc23)C(C)(C)C)cc1OC (stereo unspecified) | 158 | 1580 | 
